Measurements published in ChEMBL document CHEMBL4152271, “Polypharmacological profile of 1,2-dihydro-2-oxo-pyridine-3-carboxamides in the endocannabinoid system” (Eur J Med Chem, 2018).
Activity calls are given as the source filed them. The calls are words filed in the database; no cut-off is given here.

What was measured:
Cannabinoid receptor 2 = Cannabinoid receptor 2 (Homo sapiens, UniProt P34972); assay: Agonist activity at human CB2 receptor expressed in CHO cell membranes after 90 mins by [35S]GTPgammaS binding assay relative to control; type: functional
Procedure, shortened: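 Membranes (5 µg) of hCB2-expressing cells in 50 mM Tris-HCl, 3 mM MgCl₂, 0.2 mM EDTA, 100 mM NaCl, 0.5% fatty acid-free BSA, pH 7.4, with 10 µM GDP and 0.1 nM [³⁵S]GTPγS. Kept on ice, started by vehicle or compound, 90 min at 30 °C. Nonspecific binding with 10 µM GTPγS. Filtered on GF/B, radioactivity counted. At least three experiments in triplicate, mean ± SD.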

Cannabinoid receptor 1 [1] = target: T1, Cannabinoid receptor 1 (Homo sapiens, UniProt P21554); assay: Agonist activity at CB1 receptor in human U251MG cells assessed as upregulation of MICA/B expression at 10 uM after 24 hrs by cytofluorimetric method; type: functional, cell-based
Procedure, shortened: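 U251MG glioma cells seeded at 2x10⁴ cells/cm², grown 24h, washed, then exposed to vehicle or compound in complete medium for 24 h. 2x10⁵ cells stained with PE anti-MICA/B or isotype control, 20 min at 4°C, fixed in 1% formaldehyde. Flow cytometry read-out as MFI, 3 independent experiments, mean ± SD, ANOVA with Bonferroni.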

[2] = target: T2, Lysophosphatidylserine lipase ABHD12 (Homo sapiens, UniProt Q8N2K0); assay: Inhibition of human ABHD12 expressed in HEK293 cells using 2-OG as substrate preincubated for 30 mins followed by substrate addition and measured after 5 mins by liquid scintillation spectroscopic method; type: cell-based
T2 sequence (Q8N2K0 whole entry): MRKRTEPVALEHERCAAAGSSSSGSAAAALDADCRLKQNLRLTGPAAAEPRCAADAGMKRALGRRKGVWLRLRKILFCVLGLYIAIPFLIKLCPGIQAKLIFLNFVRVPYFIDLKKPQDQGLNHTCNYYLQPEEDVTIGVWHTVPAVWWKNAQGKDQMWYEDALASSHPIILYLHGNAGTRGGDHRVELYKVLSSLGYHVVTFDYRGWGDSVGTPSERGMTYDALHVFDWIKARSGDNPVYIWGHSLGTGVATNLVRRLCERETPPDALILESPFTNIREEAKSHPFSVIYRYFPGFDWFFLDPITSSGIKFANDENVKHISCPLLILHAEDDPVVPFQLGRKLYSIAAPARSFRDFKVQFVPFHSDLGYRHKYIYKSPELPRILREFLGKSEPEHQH
Procedure, shortened: (§1)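 Homogenate (40 µg) of HEK293 cells stably transfected with hABHD6 or hABHD12, compound preincubated 30 min at 37 °C in […], 0.1% BSA, pH 7.6. DMSO vehicle; WWL70 10 µM or THL 20 µM as positive controls. 10 µM 2-OG added for 5 min at 37 °C, stopped with CHCl₃:MeOH. Aqueous phase counted; no-enzyme blanks and non-transfected HEK293 hydrolysis subtracted.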

Cannabinoid receptor 1 [3] = target: T1, Cannabinoid receptor 1; assay: Displacement of [3H]-CP55940 from human CB1 receptor expressed in CHO cell membranes after 90 mins
[4] = target: T3, Monoacylglycerol lipase ABHD6 (Homo sapiens, UniProt Q9BV23); assay: Inhibition of human ABHD6 expressed in HEK293 cells using 2-OG as substrate preincubated for 30 mins followed by substrate addition and measured after 5 mins by liquid scintillation spectroscopic method; type: cell-based; procedure, shortened: as §1
T3 sequence (Q9BV23 whole entry): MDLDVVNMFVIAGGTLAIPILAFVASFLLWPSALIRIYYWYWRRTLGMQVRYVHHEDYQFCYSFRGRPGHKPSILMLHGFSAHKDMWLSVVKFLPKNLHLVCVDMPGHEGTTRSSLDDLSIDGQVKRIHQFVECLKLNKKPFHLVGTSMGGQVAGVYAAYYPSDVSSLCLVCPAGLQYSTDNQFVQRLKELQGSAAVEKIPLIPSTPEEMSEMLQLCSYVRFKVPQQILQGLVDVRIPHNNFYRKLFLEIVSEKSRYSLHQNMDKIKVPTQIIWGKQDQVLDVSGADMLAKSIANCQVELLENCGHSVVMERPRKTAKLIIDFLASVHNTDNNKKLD

Monoglyceride lipase = target: T4, Monoglyceride lipase (Homo sapiens, UniProt Q99685); assay: Inhibition of MAGL in human U937 cells using 2-OG containing […] as substrate preincubated for 30 mins followed by substrate addition and measured after 15 mins by liquid scintillation spectroscopic method; type: cell-based
T4 sequence (Q99685 whole entry): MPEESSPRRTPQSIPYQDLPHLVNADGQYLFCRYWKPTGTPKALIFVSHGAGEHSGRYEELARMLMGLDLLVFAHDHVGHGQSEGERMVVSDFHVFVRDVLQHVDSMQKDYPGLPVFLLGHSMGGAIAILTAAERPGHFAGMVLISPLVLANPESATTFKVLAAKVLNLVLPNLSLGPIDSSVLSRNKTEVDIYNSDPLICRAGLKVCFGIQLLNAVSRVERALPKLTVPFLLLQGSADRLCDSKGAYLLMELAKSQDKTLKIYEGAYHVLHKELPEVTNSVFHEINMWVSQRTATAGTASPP
Procedure, shortened: (§2)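 U937 cell homogenate (100 µg) in 10 mM Tris-HCl, 1 mM EDTA, pH 8, 0.1% fatty acid-free BSA. Compound at 10 µM screening concentration, 30 min at 37 °C. FAAH: 100 nM AEA with 1 nM [³H]AEA tracer. MAGL: 1 µM 2-OG with 1 nM tritiated tracer. Both 15 min at 37 °C, stopped with CHCl₃:MeOH (1:1), aqueous phase counted.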

[5] = target: T5, Fatty-acid amide hydrolase 1 (Homo sapiens, UniProt O00519); assay: Inhibition of FAAH in human U937 cells using AEA containing [ethanolamine-1-3H]AEA as substrate preincubated for 30 mins followed by substrate addition and measured after 15 mins by liquid scintillation spectroscopic method; type: cell-based; procedure, shortened: as §2
T5 sequence (O00519 whole entry): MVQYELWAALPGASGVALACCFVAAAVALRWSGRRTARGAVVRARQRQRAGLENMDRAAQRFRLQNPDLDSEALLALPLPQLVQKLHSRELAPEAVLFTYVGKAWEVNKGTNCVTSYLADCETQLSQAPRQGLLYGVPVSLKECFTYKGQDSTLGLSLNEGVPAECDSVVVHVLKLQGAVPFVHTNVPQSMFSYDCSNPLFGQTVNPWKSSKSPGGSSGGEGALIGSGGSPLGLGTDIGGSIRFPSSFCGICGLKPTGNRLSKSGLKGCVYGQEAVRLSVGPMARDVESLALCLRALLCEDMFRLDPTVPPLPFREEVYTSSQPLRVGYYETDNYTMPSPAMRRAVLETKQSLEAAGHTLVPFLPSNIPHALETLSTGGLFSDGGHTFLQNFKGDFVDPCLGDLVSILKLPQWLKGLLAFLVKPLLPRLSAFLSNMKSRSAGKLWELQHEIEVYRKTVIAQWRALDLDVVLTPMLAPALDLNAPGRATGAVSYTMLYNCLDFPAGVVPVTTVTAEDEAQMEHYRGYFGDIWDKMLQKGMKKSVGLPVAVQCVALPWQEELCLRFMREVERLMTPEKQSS

T1 sequence (P21554 whole entry): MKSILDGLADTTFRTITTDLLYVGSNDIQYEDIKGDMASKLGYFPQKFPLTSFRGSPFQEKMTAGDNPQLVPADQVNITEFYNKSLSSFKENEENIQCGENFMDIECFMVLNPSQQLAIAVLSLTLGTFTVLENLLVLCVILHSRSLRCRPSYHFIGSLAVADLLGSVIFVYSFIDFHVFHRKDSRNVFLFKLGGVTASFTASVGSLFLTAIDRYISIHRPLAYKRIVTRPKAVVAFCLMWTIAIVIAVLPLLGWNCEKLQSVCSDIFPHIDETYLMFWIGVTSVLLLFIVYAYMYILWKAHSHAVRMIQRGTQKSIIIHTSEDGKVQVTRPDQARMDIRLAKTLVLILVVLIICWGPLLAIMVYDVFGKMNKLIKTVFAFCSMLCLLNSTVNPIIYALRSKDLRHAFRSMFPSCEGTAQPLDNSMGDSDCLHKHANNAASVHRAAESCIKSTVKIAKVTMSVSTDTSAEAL
Cannabinoid receptor 2, sequence (P34972 whole entry): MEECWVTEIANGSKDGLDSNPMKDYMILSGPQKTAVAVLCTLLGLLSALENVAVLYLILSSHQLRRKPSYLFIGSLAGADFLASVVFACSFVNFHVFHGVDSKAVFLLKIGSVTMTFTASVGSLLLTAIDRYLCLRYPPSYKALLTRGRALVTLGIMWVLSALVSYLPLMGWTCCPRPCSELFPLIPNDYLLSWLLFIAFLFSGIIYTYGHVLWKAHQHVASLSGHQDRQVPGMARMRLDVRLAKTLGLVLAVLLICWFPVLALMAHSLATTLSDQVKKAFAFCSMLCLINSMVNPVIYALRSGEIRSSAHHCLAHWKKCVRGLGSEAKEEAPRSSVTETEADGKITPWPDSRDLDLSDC

SMILES | Emax (Cannabinoid receptor 2) [%] | Activity (Cannabinoid receptor 1 [1]) | IC50 [2] [nM] | Ki (Cannabinoid receptor 1 [3]) [nM] | IC50 [4] [nM] | IC50 (Monoglyceride lipase) [nM] | IC50 [5] [nM]
Cc1c(Br)cn(Cc2ccc(F)cc2)c(=O)c1C(=O)NC1CCCCCC1 | 134 | Active | 2100 | 2.3 | > 10000 | > 10000 | 2300
COc1ccc(-c2cn(Cc3ccc(F)cc3)c(=O)c(C(=O)NC3CCCCCC3)c2C)cc1 | 99 | Active | > 10000 | 30.7 | > 10000 | > 10000 | 1300
Cc1c(Br)cnc(OCc2ccc(F)cc2)c1C(=O)NC1CCCCCC1 | 125 | Active | > 10000 | 113 | 530 | > 10000 | > 10000
